# What was measured:
# [1] = Cytotoxicity against HEK293T cells assessed as cell viability at 2 to 64 uM after 24 hrs by MTT assay relative to control; assay type: cell-based, HEK-293T; conditions: human, read-out: Activity
# In short: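 MTT viability assay. RAW264.7 or HEK293T cells at (1.0−2.0) × 10^5 per well were exposed to a peptide concentration series for 24 h at 37 °C in 5% CO2. MTT was then added at 0.5 mg/mL final for 4 h; formazan was dissolved in DMSO and read at 570 nm. Results average three independent trials.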
# Escherichia coli [2] = assay: Antibacterial activity against Escherichia coli ATCC 25922 after 24 hrs; assay type: functional; conditions: ATCC 25922, 24 h
# In short: (§1)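 Broth microdilution. Mid-log bacteria in MHB at a final (0.5−1) × 10^5 CFU/mL were mixed with equal volumes of peptide serially diluted in 0.2% BSA. Plates were incubated 24 h at 37 °C and read at A492. MIC is the lowest concentration inhibiting 95% of growth. Each test was repeated at least 3 times.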
# Escherichia coli [3] = assay: Antibacterial activity against Escherichia coli 1005 after 24 hrs; assay type: functional; conditions: Escherichia coli, 1005, 24 h; in short: as §1
# Salmonella typhimurium = assay: Antibacterial activity against Salmonella typhimurium ATCC 14028 after 24 hrs; assay type: functional, Salmonella enterica subsp. enterica serovar Typhimurium; conditions: Salmonella enterica, ATCC 14028, 24 h; in short: as §1
# Staphylococcus aureus [4] = assay: Antibacterial activity against methicillin-resistant Staphylococcus aureus ATCC 4330 after 24 hrs; assay type: functional; conditions: ATCC 4330, 24 h
# In short: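 Modified NCCLS broth microdilution. Mid-log bacteria at (0.5−1) × 10^5 CFU/mL in MHB were mixed 1:1 with peptide serially diluted in 0.2% BSA and incubated 24 h at 37 °C. Absorbance was read at 492 nm; MIC is the lowest concentration inhibiting 95% of growth. At least 3 repeats.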
# [5] = tested on: Staphylococcus epidermidis; assay: Antibacterial activity against Staphylococcus epidermidis ATCC 12228 after 24 hrs; assay type: functional; conditions: ATCC 12228, 24 h; in short: as §1
# Escherichia coli [6] = assay: Bactericidal activity against Escherichia coli 1005; assay type: functional; conditions: read-out: MBC99.9
# In short: (§2)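 Wells from the 24 h, 37 °C MHB microdilution plates (bacteria at a final (0.5−1) × 10^5 CFU/mL; peptide diluted in 0.2% BSA) were plated on agar and incubated overnight. MBC is the lowest concentration killing >99.9% of cells. Each test was reproduced at least 3 times.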
# Staphylococcus aureus [7] = assay: Bactericidal activity against Staphylococcus aureus ATCC 29213; assay type: functional; conditions: read-out: MBC99.9; in short: as §2
# Staphylococcus aureus [8] = assay: Bactericidal activity against methicillin-resistant Staphylococcus aureus ATCC 4330; assay type: functional; conditions: read-out: MBC99.9
# In short: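 Bacteria at (0.5−1) × 10^5 CFU/mL in MHB were exposed to serially diluted peptide (0.2% BSA) for 24 h at 37 °C, then 50 μL aliquots were plated on agar overnight. MBC is the lowest concentration killing >99.9% of cells. At least 3 repeats.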
# Staphylococcus aureus [9] = assay: Bactericidal activity against Staphylococcus aureus ATCC 25923; assay type: functional; conditions: read-out: MBC99.9; in short: as §2
# Candida albicans [10] = assay: Antifungal activity against Candida albicans SP3876 after 48 hrs by broth microdilution method; assay type: functional; conditions: SP3876, 48 h
# In short: (§3)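 Modified CLSI M27-A2 broth microdilution. Yeast at (0.5−1) × 10^3 CFU/mL in MOPS-buffered RPMI 1640 was mixed 1:1 with peptide serially diluted in 0.2% BSA and incubated 48 h at 28 °C. Absorbance was read at 492 nm; MIC is the lowest concentration inhibiting 95% of growth. Triplicate, three biological replicates.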
# Candida albicans [11] = assay: Antifungal activity against Candida albicans isolated from alveolar fluid after 48 hrs by broth microdilution method; assay type: functional; in short: as §3
# Candida albicans [12] = assay: Antifungal activity against Candida albicans 14936 after 48 hrs by broth microdilution method; assay type: functional; conditions: Candida albicans, 14936, 48 h; in short: as §3
# Candida albicans [13] = assay: Fungicidal activity against Candida albicans cgmcc 2.2086 after 96 hrs; assay type: functional; conditions: cgmcc 2.2086, 96 h, read-out: MFC99.9
# In short: (§4)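 After the 48 h, 28 °C broth microdilution in MOPS-buffered RPMI 1640 (inoculum (0.5−1) × 10^3 CFU/mL), 50 μL from each well was plated on YM agar for a further 48 h at 28 °C. MFC is the lowest concentration killing at least 99.9% of cells. Triplicate, three biological replicates.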
# Candida albicans [14] = assay: Fungicidal activity against Candida albicans SP3903 after 96 hrs; assay type: functional; conditions: SP3903, 96 h, read-out: MFC99.9; in short: as §4
# Candida albicans [15] = assay: Fungicidal activity against Candida albicans SP3902 after 96 hrs; assay type: functional; conditions: SP3902, 96 h, read-out: MFC99.9; in short: as §4
# Candida albicans [16] = assay: Fungicidal activity against Candida albicans SP3876 after 96 hrs; assay type: functional; conditions: SP3876, 96 h, read-out: MFC99.9; in short: as §4
# Candida albicans [17] = assay: Fungicidal activity against Candida albicans isolated from alveolar fluid after 96 hrs; assay type: functional; conditions: read-out: MFC99.9; in short: as §4
# Candida albicans [18] = assay: Fungicidal activity against fluconazole-resistant Candida albicans 56452 after 96 hrs; assay type: functional; conditions: Candida albicans, 56452, 96 h; read-out: MFC99.9; in short: as §4
# Candida tropicalis = assay: Fungicidal activity against Candida tropicalis cgmcc 2.1975 after 96 hrs; assay type: functional; conditions: cgmcc 2.1975, 96 h, read-out: MFC99.9
# In short: (§5)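 Wells from the 48 h, 28 °C RPMI 1640/MOPS microdilution plates were plated on YM agar and incubated a further 48 h at 28 °C. MFC is the lowest concentration killing at least 99.9% of cells. Run in triplicate with three biological replicates.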
# Pichia kudriavzevii = assay: Fungicidal activity against Candida krusei cgmcc 2.1857 after 96 hrs; assay type: functional; conditions: cgmcc 2.1857, 96 h, read-out: MFC99.9; in short: as §5
# Erythrocyte = assay: Hemolytic activity in human RBC after 1 hr; assay type: ADME, cell-based
# In short: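 Fresh human erythrocytes, diluted 10-fold in PBS pH 7.4, were mixed with equal volumes of peptide and held 1 h at 37 °C. After centrifugation at 1000g, supernatant hemoglobin was read at 576 nm. PBS set 0% and 0.1% Triton X-100 set 100% lysis. MHC is the concentration causing 10% hemolysis. At least three experiments were run, each in technical triplicate.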
# Escherichia coli [19] = assay: Antibacterial activity against Escherichia coli ATCC 25922 after 18 hrs in presence of NH4Cl by broth dilution method; assay type: functional; conditions: ATCC 25922, 18 h
# Escherichia coli [20] = assay: Antibacterial activity against Escherichia coli ATCC 25922 after 18 hrs in presence of CaCl2 by broth dilution method; assay type: functional; conditions: ATCC 25922, 18 h
# Escherichia coli [21] = assay: Antibacterial activity against Escherichia coli ATCC 25922 after 18 hrs in presence of ZnCl2 by broth dilution method; assay type: functional; conditions: ATCC 25922, 18 h
# Candida albicans [22] = assay: Antifungal activity against Candida albicans cgmcc 2.2086 in presence of NaCl by broth dilution method; assay type: functional
# Candida albicans [23] = assay: Antifungal activity against Candida albicans cgmcc 2.2086 in presence of MgCl2 by broth dilution method; assay type: functional
# Candida albicans [24] = assay: Antifungal activity against Candida albicans cgmcc 2.2086 in presence of CaCl2 by broth dilution method; assay type: functional
# Candida albicans [25] = assay: Antifungal activity against Candida albicans cgmcc 2.2086 in presence of ZnCl2 by broth dilution method; assay type: functional
# Candida albicans [26] = assay: Antifungal activity against Candida albicans 58288 after 48 hrs by broth microdilution method; assay type: functional; conditions: Candida albicans, 58288, 48 h; in short: as §3
# Candida albicans [27] = assay: Fungicidal activity against Candida albicans 58288 after 96 hrs; assay type: functional; conditions: Candida albicans, 58288, 96 h; read-out: MFC99.9; in short: as §4
Molecule,MIC95 (Escherichia coli [2]) [µM],MIC95 (Escherichia coli [3]) [µM],MIC95 (Salmonella typhimurium) [µM],MIC95 (Staphylococcus aureus [4]) [µM],MIC95 [5] [µM],MBC (Escherichia coli [6]) [µM],MBC (Staphylococcus aureus [7]) [µM],MBC (Staphylococcus aureus [8]) [µM],MBC (Staphylococcus aureus [9]) [µM],MIC95 (Candida albicans [10]) [µM],MIC95 (Candida albicans [11]) [µM],MIC95 (Candida albicans [12]) [µM],MFC (Candida albicans [13]) [µM],MFC (Candida albicans [14]) [µM],MFC (Candida albicans [15]) [µM],MFC (Candida albicans [16]) [µM],MFC (Candida albicans [17]) [µM],MFC (Candida albicans [18]) [µM],MFC (Candida tropicalis) [µM],MFC (Pichia kudriavzevii) [µM],other results
H-RFFRRFRRFFR-NH2,8,8,4,4,4,8,16,8,8,8,8,8,16,4,8,8,16,8,4,4,"viability at 24 h, up to 64 µM [1]: 70 to 80%; HC10 (Erythrocyte): > 128 µM; MIC (Escherichia coli [19]): 4 µM; MIC (Escherichia coli [20]): 8 µM; MIC (Escherichia coli [21]): 8 µM; MIC (Candida albicans [22]): 32 µM; MIC (Candida albicans [23]): 8 µM; MIC (Candida albicans [24]): 64 µM; MIC (Candida albicans [25]): 8 µM; MIC95 (Candida albicans [26]): 4 µM; MFC (Candida albicans [27]): 16 µM"
H-RRWRWWWRWRR-NH2,4,4,4,4,4,4,4,8,8,2,4,8,8,4,4,4,8,4,4,2,"viability at 24 h, up to 64 µM [1]: 70 to 80%; HC10 (Erythrocyte): > 128 µM; MIC (Escherichia coli [19]): 4 µM; MIC (Escherichia coli [20]): 8 µM; MIC (Escherichia coli [21]): 4 µM; MIC (Candida albicans [22]): 8 µM; MIC (Candida albicans [23]): 4 µM; MIC (Candida albicans [24]): 8 µM; MIC (Candida albicans [25]): 4 µM; MIC95 (Candida albicans [26]): 2 µM; MFC (Candida albicans [27]): 8 µM"
H-RWWRRWRRWWR-NH2,16,8,8,4,4,8,8,8,16,2,4,4,8,2,4,2,8,8,4,4,HC10 (Erythrocyte): > 128 µM; MIC (Escherichia coli [19]): 16 µM; MIC (Escherichia coli [20]): 32 µM; MIC (Escherichia coli [21]): 16 µM; MIC (Candida albicans [22]): 16 µM; MIC (Candida albicans [23]): 8 µM; MIC (Candida albicans [24]): 8 µM; MIC (Candida albicans [25]): 4 µM; MIC95 (Candida albicans [26]): 2 µM; MFC (Candida albicans [27]): 8 µM
CC[C@H](C)[C@H](NC(=O)CN)C(=O)NCC(=O)N[C@@H](C)C(=O)N[C@H](C(=O)N[C@@H](CC(C)C)C(=O)N[C@@H](CCCCN)C(=O)N[C@H](C(=O)N[C@@H](CC(C)C)C(=O)N[C@H](C(=O)N[C@H](C(=O)NCC(=O)N[C@@H](CC(C)C)C(=O)N1CCC[C@H]1C(=O)N[C@@H](C)C(=O)N[C@@H](CC(C)C)C(=O)N[C@H](C(=O)N[C@@H](CO)C(=O)N[C@@H](Cc1c[nH]c2ccccc12)C(=O)N[C@H](C(=O)N[C@@H](CCCCN)C(=O)N[C@@H](CCCNC(=N)N)C(=O)N[C@@H](CCCCN)C(=O)N[C@@H](CCCNC(=N)N)C(=O)N[C@@H](CCC(N)=O)C(=O)N[C@@H](CCC(N)=O)C(N)=O)[C@@H](C)CC)[C@@H](C)CC)[C@@H](C)O)[C@@H](C)O)C(C)C)C(C)C [MELITTIN],2,2,1,1,0.5,2,8,1,4,4,4,4,8,4,2,4,4,8,8,4,HC10 (Erythrocyte): 0.25 µM; MIC (Candida albicans [22]): 8 µM; MIC (Candida albicans [23]): 4 µM; MIC (Candida albicans [24]): 8 µM; MIC (Candida albicans [25]): 4 µM; MIC95 (Candida albicans [26]): 4 µM; MFC (Candida albicans [27]): 4 µM

# From ChEMBL document CHEMBL4177755, “Combating Drug-Resistant Fungi with Novel Imperfectly Amphipathic Palindromic Peptides” (J Med Chem, 2018)
